Source: PubChem BioAssay
An excerpt weighted towards active compounds, which were near 4.9% of everything screened.
NF-kB expr up: activators of NF-kB expression in neurons, primary screen, cell-based, HTS | human neuronal cells, NF-kB reporter expression; active compounds read high | fold change at 12.5 µM | hit rate 1.6% among 190,000; in the data active = fold change above about 3.3
APP 5'UTR act: activators of APP 5'UTR luciferase reporter, primary screen, SH-SY5Y cells. activation, % at 2 µM. AID 1276, 2008. hit rate 1% among 190,000. SH-SY5Y APP 5'UTR luciferase reporter, luminescence; zero percent = DMSO vehicle wells;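 active = activation above a set limit, based on mean plus 3 SD of controls, cut at about 140% in these data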
STAT3 act: IL-6 driven STAT3 reporter potentiators, primary screen, U3A cells, luciferase, luminescence, MLSCN library; IL-6 STAT3-luciferase reporter; 100% = signal with IL-6 EC80 alone; hit rate 0.91% among 190,000; activation (% of control), % at 5.6 µM; AID 871, 2007;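 active = activation above the screen-wide mean of compound activation plus 3 SD, cut at about 130% in these data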;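 also: 0% = background luminescence of wells with medium and substrate only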
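Material: STAT3-luciferase reporter U3A cells. Controls: IL-6-treated wells, 100% activation. Read-out: % activation versus median of IL-6-stimulated wells. Probe or stimulus: IL-6 stimulus at 33 ng/mL final. Timing: compound 1 h, then IL-6 6 h at 37 °C. Signal: reporter luminescence signal.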
STAT1 activator: STAT1 signaling activators, primary screen, cell-based, HTS, luciferase reporter | NIH 3T3 STAT1-luciferase reporter, IFN-gamma, luminescence; 100% = IFN-gamma alone, no compound | activation (% of control), % at 5.5 µM | hit rate 2.6% among 200,000;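 active = activation above the screen-wide mean activation plus 3 SD, cut at about 130% in these data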;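 also: raw ratio to IFN-gamma control signal so 100% means no change and 0% no light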
STAT1 blocker: STAT1 signaling inhibitors, primary screen, cell-based, HTS, luciferase reporter; NIH 3T3 STAT1-luciferase reporter, IFN-gamma, luminescence; inhibition, % at 5.5 µM; hit rate 0.35% among 200,000; AID 920, 2007;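 active = inhibition above a set limit, the mean inhibition across all tested compounds plus 3 SD, cut at about 34% in these data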;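 also: 0% = IFN-gamma with DMSO and 100% = IFN-gamma with 300 µM nifuroxazide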
STAT3 inh: IL-6 driven STAT3 reporter inhibitors, primary screen, U3A cells, luciferase, luminescence, MLSCN library. inhibition, % at 5.5 µM. IL-6 STAT3-luciferase reporter; host cell line lacks STAT1. hit rate 0.89% among 190,000. AID 862, 2007;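 active = inhibition above the mean inhibition across all screened compounds plus 3 SD, cut at about 44% in these data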;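 also: 0% = DMSO only wells and 100% = 100 µM nifuroxazide control wells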
STAT1 activ conf: STAT1 signaling activators, confirmation, cell-based, HTS, luciferase reporter. NIH 3T3 STAT1-luciferase reporter, IFN-gamma potentiation, luminescence; 100% = IFN-gamma EC80 alone, no compound. hit rate 97% among 1,200. shares compounds with STAT1 activator. activation (% of control), % at 5.7 µM;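 active = activation above a set limit carried over from the earlier primary STAT1 screen, cut at about 140% in these data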;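 also: simple ratio to median IFN-gamma plus DMSO wells so 0% means no light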
NFkB act STAT1ct: NF-kB reporter activators, TNF-alpha stimulated, counter-screen for STAT1 activator project, cell-based, HEK293T, luciferase luminescence; shares compounds with STAT1 activator; 100% = TNF-alpha with vehicle only; activation (% of control), % at 5.7 µM; hit rate 43% among 1,200; AID 1306, 2008;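 active = activation above the mean of solvent-only control wells plus 3 SD, set per campaign, cut at about 130% in these data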;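 also: TNF-alpha given at a submaximal dose yielding about 80% of full reporter signal; values are well signal over median control so 100% means no change and 0% no light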
STAT3 act STAT1c: STAT3 reporter activation by STAT1 hits, confirmation, counter-screen for STAT1 activator project, U3A cells, luciferase, luminescence; hit rate 46% among 1,200; shares compounds with STAT1 activator; AID 1316, 2008; activation (% of control), % at 5.7 µM; IL-6; cells lack STAT1; 100 = IL-6 alone, no compound effect;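 active = activation above the solvent-only control well mean plus 3 SD, set per plate batch, cut at about 110% in these data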;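 also: 0% = no luminescence and 100% = median IL-6 plus DMSO wells; higher means more STAT3 reporter activation so hits are non-selective activators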
Starred values were filed as active, the others as inactive; · = not tested or not shown.

SMILES	NF-kB expr up	APP 5'UTR act	STAT3 act	STAT1 activator	STAT1 blocker	STAT3 inh	STAT1 activ conf	NFkB act STAT1ct	STAT3 act STAT1c
COc1ccccc1Nc1nnc(SCC(=O)NC(=O)Nc2ccc3c(c2)OCCO3)s1	1.17	-18.6	90.4	96.8	3.6	13.3	·	·	·
O=C(N=Nc1c(O)n(Cc2ccccc2)c2ccccc12)c1ccc(O)cc1	2.45	152.8*	108.6	161.0*	-68.4	-7.6	217.4*	111.0	118.3*
Oc1c(C2=NCCNC(C(F)(F)F)=C2)ccc2ccccc12	6.01*	132.7	103.9	199.1*	-111.2	4.4	221.8*	146.8*	113.9*
CC(C)c1ccccc1NC(=O)COC(=O)c1cc(=O)[nH]c(=O)[nH]1	0.95	13.3	104.3	100.5	-2.0	3.0	·	·	·
Nc1nn(-c2ccccc2)c(N)c1N=Nc1ccccc1	8.05*	3.1	120.7	202.5*	-115.9	-19.6	228.1*	125.8	115.4*
O=C(NCC(=O)N(c1cccnc1)C(C(=O)NC1CCCC1)c1cccs1)c1ccco1 (configuration not stated)	1.2	-19.2	98.0	100.5	-2.8	7.8	·	·	·
Oc1ccc(N=Nc2n[nH]c(-c3ccccc3)n2)cc1	6.3*	145.9*	87.4	172.2*	-81.0	14.7	184.5*	122.1	104.8
O=C(O)c1cc(N/N=C/C=C/c2ccccc2)ccc1Cl	6.08*	179.0*	130.8	158.2*	-61.2	-37.0	210.2*	151.9*	127.1*
Cc1ccc(OCc2nc(-c3ccccc3)no2)c(C)c1	5.15*	120.2	92.2	163.2*	-69.8	9.9	185.1*	129.2	110.5
COc1cc(/C=N/O)ccc1OCc1ccccc1Cl	7.24*	186.1*	90.6	181.8*	-92.0	15.1	191.1*	125.0	120.5*
CCOC(=O)C(=O)c1c(-c2ccccc2)nc2ccccn12	1.17	-0.2	103.9	99.0	-0.1	-3.1	·	·	·
CC1CC2(C)Oc3ccccc3CC2C(C)C1CNCCCN(C)C (configuration not stated)	0.84	-1.4	110.1	99.5	-2.8	-7.2	·	·	·
COCC(C)Nc1ncnc2c1cnn2-c1ccc(Cl)cc1 (configuration not stated)	4.87*	180.2*	85.9	163.2*	-69.1	23.8	234.7*	141.5*	105.9
Cc1cc(/C=C2/C(=O)N(C)C(=S)N2C)ccc1N1CCCC1	3.22	117.6	131.9	175.3*	-81.3	-24.4	168.5*	134.6*	146.1*
CCOC(=O)CSc1nc2cc3c(cc2cc1C#N)OCCO3	1.22	181.1*	107.9	174.2*	-78.1	-6.8	292.6*	142.7*	122.6*
CC(C)(C)c1ccc(/C=C/C(=O)N2CCCCC2)cc1	4.37*	109.9	122.2	168.7*	-77.5	-20.4	165.5*	148.7*	127.8*
COc1ccc(NC(=O)C2CCN(S(=O)(=O)c3cccnc3)CC2)cc1Cl	0.84	-6.5	98.5	103.6	-4.0	1.7	·	·	·
Oc1ccc(-c2csc(-c3ccccc3)n2)cc1O	6.34*	52.9	96.6	151.3*	-57.6	6.9	166.0*	109.4	105.7
Cc1ccc(C(=O)Nc2ccc(C(=O)O)cc2)cc1S(=O)(=O)NCc1ccccc1	1.36	21.6	97.9	105.6	-7.2	6.1	·	·	·
O=c1c2ccccc2nnn1CSc1ccccc1	4.33*	157.8*	77.9	165.2*	-71.8	25.0	192.4*	109.1	99.8
CN(Cc1cn(-c2ccccc2)nc1-c1cc2ccccc2o1)C(=O)CCC(=O)O	1.61	1.9	102.5	117.0	-18.3	-1.1	·	·	·
CC(=O)Nc1ccc(NC(=O)/C=C/c2ccccc2)cc1	1.03	32.3	87.3	112.1	-14.0	24.3	·	·	·
Cc1nnc(SCC(=O)Nc2ccc(-c3nc4ccccc4s3)cc2)s1	5.64*	157.8*	104.6	156.3*	-63.2	-8.0	243.0*	109.1	85.6
Cc1cc2nc(SCC(=O)Nc3ccccc3C(=O)O)[nH]c2cc1C	1.57	68.8	118.8	107.9	-10.1	-21.0	·	·	·
C=CCN(CC=C)C(=S)NC(=O)Cc1cccc2ccccc12	1.17	-11.2	105.0	98.8	-0.9	-2.4	·	·	·
SMILES	NF-kB expr up	APP 5'UTR act	STAT3 act	STAT1 activator	STAT1 blocker	STAT3 inh	STAT1 activ conf	NFkB act STAT1ct	STAT3 act STAT1c
Nc1nonc1-c1noc(COc2ccccc2Cl)n1	8.77*	187.1*	85.7	165.7*	-71.6	19.1	218.9*	139.1*	115.9*
O=C(NCCc1cccs1)c1ccc(Cl)c(Cl)c1	3.77*	63.1	97.8	159.4*	-62.5	3.3	163.7*	129.7	107.0
CCOC(=O)C1(Cc2ccccc2Cl)CCN(C(=O)CN2CCOC2=O)CC1	·	69.0	107.9	159.5*	-68.6	-3.8	171.6*	142.3*	116.6*
Cc1ccc2nc(-c3ccc(NC(=O)CCN4C(=O)c5ccccc5C4=O)cc3)sc2c1	7.36*	127.8	71.0	160.2*	-66.1	30.6	153.2*	99.3	59.8
ClC1(Cl)CC1Cn1cnc2ccccc21 (configuration not stated)	·	13.2	97.9	95.8	2.8	7.5	·	·	·
Cc1ccc2nc(-c3ccc(NS(=O)(=O)c4ccccc4)cc3)sc2c1	1.27	0.6	96.7	110.4	-11.6	3.1	·	·	·
COc1ccc(NC(=O)c2ccc(OC(F)F)cc2)cc1Cl	4.37*	103.7	105.4	166.1*	-75.2	-3.5	180.8*	129.3	103.4
O=C(NCCc1ccccc1)c1ccc(Cl)nc1	3	73.4	96.6	156.4*	-53.8	7.8	162.8*	117.9	121.2*
Cc1cccc(Nc2n[nH]c(C)c2[N+](=O)[O-])c1	3.74*	100.7	100.5	156.2*	-63.1	-1.6	192.5*	132.0	105.7
COc1ccc2c(c1)NC(=O)CC(c1ccccc1)=N2	1.74	15.1	96.4	121.4	-23.2	10.9	·	·	·
CC(C)Sc1nnc(-c2c[nH]c3ccccc23)n1C	1.92	·	98.9	111.5	-12.7	10.2	·	·	·
CCOc1ccc(S(=O)(=O)NCc2ccccn2)cc1	0.96	27.5	97.2	100.1	-0.1	9.1	·	·	·
Cc1csc(NC(=O)/C=C/c2ccc(C)o2)n1	1.77	88.3	99.2	115.6	-17.2	0.4	·	·	·
